Assay results: ChEMBL document CHEMBL1155291, “Structure-activity relationship of dopaminergic halogenated 1-benzyl-tetrahydroisoquinoline derivatives” (Eur J Med Chem, 2009)

Assays:
[1] = Displacement of [3H]SCH23390 from dopamine D1-like receptor in Wistar rat striatal membrane after 1 hr by scintillation counting; assay type: cell membranes, Striatum
In short: (§1)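 Striatal membranes from female Wistar rats, 100 µg/mL, in Tris-ions buffer pH 7.4 (120 mM NaCl, 2 mM CaCl2, 5 mM KCl, 1 mM MgCl2, 0.1% ascorbic acid). Incubated 1 h at 23 °C with 0.25 nM [3H]-SCH23390 and competitor 10^-10 to 10^-4 M. Non-specific binding with 30 µM SK&F38393. Filtration, then scintillation counting. Ki from KD 0.36 nM. Mean ± SEM of 3–6 experiments.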

[2] = Displacement of [3H]raclopride from dopamine D2-like receptor in Wistar rat striatal membrane after 1 hr by scintillation counting; assay type: cell membranes, Striatum
In short: as §1, with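 “200” for “100”, “0.5” for “0.25”, “[3H]-raclopride” for “[3H]-SCH23390”, “50” for “30”, “apomorphine.” for “SK&F38393.”, “1.25” for “0.36”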

Rattus norvegicus = species on record: Rattus norvegicus; assay: Selectivity ratio of Ki of Wistar rat dopamine D1-like receptor to Ki for Wistar rat dopamine D2-like receptor

Ki [1] [µM] | pKi [1] | Ki [2] [µM] | pKi [2] | Ratio Ki (Rattus norvegicus) | SMILES
0.11 | 7.06 | 0.046 | 7.39 | 2.4 | Oc1cc2c(cc1Cl)CCNC2Cc1ccccc1Br (stereo not given)
1.53 | 5.83 | 0.245 | 6.63 | 6.2 | COc1cc2c(cc1Cl)CCNC2Cc1ccccc1Br (stereo not given)
0.241 | 6.71 | 0.269 | 6.64 | 0.9 | CN1CCc2cc(Cl)c(O)cc2C1Cc1ccc(Cl)cc1Cl (stereo not given)
11.3 | 5.01 | 3.3 | 5.51 | 3.4 | COc1cc2c(cc1Cl)CCNC2Cc1ccc(Cl)cc1Cl (stereo not given)
0.183 | 6.74 | 0.107 | 7 | 1.7 | Oc1cc2c(cc1Cl)CCNC2Cc1ccc(Cl)cc1Cl (stereo not given)
1.32 | 5.89 | 1.34 | 5.9 | 1 | COc1cc2c(cc1Cl)CCN(C)C2Cc1ccccc1Br (stereo not given)
0.065 | 7.21 | 0.018 | 7.76 | 3.6 | CN1CCc2cc(Cl)c(O)cc2C1Cc1ccccc1Br (stereo not given)
15.1 | 4.84 | 6.13 | 5.23 | 2.5 | COc1cc2c(cc1Cl)CCN(C)C2Cc1ccc(Cl)cc1Cl (stereo not given)
